Tests used:
[1] = Selectivity index, ratio of CC50 for cytotoxicity in human Huh7.5 cells assessed as reduction in cell viability incubated for 96 hrs by MTT assay to EC50 for antiviral activity against HCV J6/JFH/JC1 infected in human Huh7.5 cells incubated for 72 hrs by In-Cell Western assay; assay type: toxicity, cell-based; settings: read-out: Ratio CC50/EC50
Outline: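 HCVcc (MOI=0.1) infected Huh7.5 cells co-treated with eight-step 1:5 serial dilutions, triplicate wells. After 72 h, fixed, permeabilized, and stained for HCV Core and GAPDH with IR-dye secondaries. Core normalized to GAPDH. CC50 came from MTT at 96 h in uninfected Huh7.5 cells. EC50/CC50 were derived by Reed & Muench, mean ± SD of three independent experiments.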

[2] = Cytotoxicity in human Huh7.5 cells assessed as reduction in cell viability incubated for 96 hrs by MTT assay; assay type: cell-based
Outline: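 Huh7.5 cells seeded 24 h before compound addition. Viability read by MTT at 96 h. Eight-step 1:5 serial dilutions in triplicate; CC50 by Reed & Muench; three independent experiments.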

Hepatitis C virus [3] = test: Antiviral activity against HCV J6/JFH/JC1 infected in human Huh7.5 cells incubated for 72 hrs by In-Cell Western assay; assay type: functional, organism-based, Hepacivirus hominis; settings: J6/JFH/JC1, Huh7.5, 72 h
Outline: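 Huh7.5 cells infected with HCVcc (MOI 0.1) and treated with compound at the same time for 72 h. Cells fixed with PFA, permeabilized, then stained for HCV Core and GAPDH with IR-dye secondaries. Core signal normalized to GAPDH. Eight-step 1:5 dilutions in triplicate; EC50 by Reed & Muench; mean of three experiments.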

Hepatitis C virus [4] = test: Antiviral activity against HCV J6/JFH/JC1 infected in human Huh7.5 cells assessed as reduction in viral RNA levels incubated for 72 hrs by qRT-PCR analysis; assay type: functional, organism-based, Hepacivirus hominis; settings: J6/JFH/JC1, Huh7.5, 72 h
Outline: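 Huh7.5 cells seeded 24 h, then infected with wild-type (or mutant) HCV with compound added at the same time. Incubated 72 h. Intracellular HCV RNA measured by qRT-PCR, 2^-ΔCt method, normalized to GAPDH. Eight-step 1:5 serial dilutions in triplicate; EC50 by Reed & Muench; three independent experiments.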

Structure (SMILES)	selectivity ratio [1]	CC50 at 96 h [2] [µM]	EC50 (Hepatitis C virus [3]) [µM]	EC50 (Hepatitis C virus [4]) [µM]
CC1CN(Cc2cc(N(C)CCN(C)C)ccc2C#N)CCN1c1ccc(Cl)cc1 (stereo not drawn)	42	13.7	0.321	–
N#Cc1ccc(NCCN2CCOCC2)cc1CN1CCN(c2ccc(Cl)cc2)CC1	16	76.3	4.69	–
N#Cc1ccc(NCc2ccccn2)cc1CN1CCN(c2ccc(Cl)cc2)CC1	> 14	> 200	13.7	–
Cc1ccc(NCc2cc(N3CCOCC3)ccc2C#N)cc1	–	133	–	> 66.7
CN1CCN(c2ccc(C#N)c(CN3CCN(c4ccc(Cl)cc4)CC3)c2)CC1	20	16.1	0.783	–
CN1CCN(c2ccc(C#N)c(CNc3ccc(Cl)cc3)c2)CC1	–	18.3	–	0.42
CN(C)c1ccc(C#N)c(CN2CCN(c3ccc(Cl)cc3)CC2)c1	> 3	> 200	57.5	–
CN(C)CCN(C)c1cccc(CN2CCN(c3ccc(Cl)cc3)CC2)c1	14	13.6	0.936	–
CC(C)CCNc1ccc(C#N)c(CN2CCN(c3ccc(Cl)cc3)CC2)c1	> 1	> 200	119	–
CN(C)CCNc1ccc(C#N)c(CN2CCN(c3ccc(Cl)cc3)CC2)c1	15	14.8	0.952	–
CN(C)CCN(C)c1ccc(C#N)c(CN2CCN(c3ccc([N+](=O)[O-])cc3)CC2)c1	40	12.8	0.314	–
CN(C)CCN(C)c1ccc(C#N)cc1CN1CCN(c2ccc(Cl)cc2)CC1	11	14.6	1.33	–
CN(C)CCN(C)c1ccc(C#N)c(CN2CCN(c3ccc(Cl)cc3Cl)CC2)c1	59	9.85	0.166	–
CN(C)CCN(C)c1ccc(C#N)c(CN2CCN(c3ccc(Cl)nc3)CC2)c1	21	52.6	2.51	–
N#Cc1ccc(N2CCC(N3CCCC3)CC2)cc1CN1CCN(c2ccc(Cl)cc2)CC1	42	13.5	0.318	–
COc1ccc(NCc2cc(N3CCN(C)CC3)ccc2C#N)cc1	–	48.2	–	2.14
N#Cc1ccc(N2CCNCC2)cc1CN1CCN(c2ccc(Cl)cc2)CC1	20	13.7	0.657	–
CN(C)CCN(C)c1ccc(C#N)c(CN2CCN(c3ccc(Cl)cc3[N+](=O)[O-])CC2)c1	57	12.5	0.217	–
CN(C)CCN(C)c1ccc(C#N)c(CN2CCN(c3ccc(C#N)cc3)CC2)c1	4	9.05	1.87	–
CN1CCCN(c2ccc(C#N)c(CN3CCN(c4ccc(Cl)cc4)CC3)c2)CC1	81	12.5	0.153	–

Structure (SMILES)	selectivity ratio [1]	CC50 at 96 h [2] [µM]	EC50 (Hepatitis C virus [3]) [µM]	EC50 (Hepatitis C virus [4]) [µM]
CCC(=O)N(C)CCN(C)c1ccc(C#N)c(CN2CCN(c3ccc(Cl)cc3)CC2)c1	5	40	7.29	–
Cc1cc(Cl)ccc1N1CCN(Cc2cc(N(C)CCN(C)C)ccc2C#N)CC1	49	10.1	0.203	–
CN(C)CCCN(C)c1ccc(C#N)c(CN2CCN(c3ccc(Cl)cc3)CC2)c1	36	15.6	0.423	–
Cc1ccc(N2CCN(Cc3cc(N(C)CCN(C)C)ccc3C#N)CC2)cc1	90	36.2	0.399	–
CN(C)CCN(C)c1ccc(C#N)c(CN2CCNCC2)c1	> 5	> 200	35	–
CN(C)CCN(C)c1ccc(C#N)c(CN2CCN(c3ccc(N)cc3)CC2)c1	8	55.2	6.43	–
N#Cc1ccc(N2CCNC(=O)C2)cc1CN1CCN(c2ccc(Cl)cc2)CC1	> 2	> 200	79.4	–
CN(C)CCN(C)c1ccc(C#N)c(CN2CCC(c3ccc(Cl)cc3)CC2)c1	26	3.75	0.142	–
CN(C)CCN(C)c1ccc(C(N)=O)c(CN2CCN(c3ccc(Cl)cc3)CC2)c1	13	15.5	1.16	–
N#Cc1ccc(OCCN2CCCC2)cc1CN1CCN(c2ccc(Cl)cc2)CC1	20	16.6	0.814	–
CN(C)CCN(C)c1ccc(C#N)c(CN2CCN(c3ccc(Cl)cc3F)CC2)c1	64	13.2	0.205	–
CN(C)CCN(C)c1ccc(C#N)c(CN2CCN(c3ccccc3)CC2)c1	55	50.2	0.902	–
Cc1ccc(N(C)Cc2cc(N3CCN(C)CC3)ccc2C#N)cc1	–	82	–	0.89
CN(C)CCN(C)c1ccc(C#N)c(CN2CCN(c3ccc(F)cc3)CC2)c1	70	52.1	0.749	–
CCN1CCCC1CNc1ccc(C#N)c(CN2CCN(c3ccc(Cl)cc3)CC2)c1 (stereo not drawn)	16	7.64	0.454	–
CN(C)CCN(C)c1ccc(C#N)c(CN2CCN(c3ccncc3)CC2)c1	16	44.7	2.74	–
CNCCN(C)c1ccc(C#N)c(CN2CCN(c3ccc(Cl)cc3)CC2)c1	54	15.8	0.289	–
COc1ccc(N2CCN(Cc3cc(N(C)CCN(C)C)ccc3C#N)CC2)cc1	31	45.5	1.44	–
CN(C)CCN(C)c1ccc(C#N)c(CN2CCN(Cc3ccc(Cl)cc3)CC2)c1	14	15.6	1.05	–

From ChEMBL document CHEMBL4613269, “2-((4-Arylpiperazin-1-yl)methyl)benzonitrile Derivatives as Orally Available Inhibitors of Hepatitis C Virus with a Novel Mechanism of Action” (J Med Chem, 2020)
